# Assay outcomes (PubChem)
# The list is not random: actives were taken first. Their share in the collection is about 2.5%.
# ABHD5-PLIN5 inh: ABHD5-PLIN5 protein interaction inhibition | Split G. princeps luciferase complementation, luminescence, 4 h | 0.78% of 360,000 active | inhibition, % at 4 µM;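 active means inhibition above the mean inhibition across every tested compound plus 3 SD, cut at about 22% in these data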;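 further: 0% = DMSO only wells and the 100% control is not disclosed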
# Arrestin-AP2 inh: human beta-arrestin and AP2 interaction inhibition. inhibition, % at 10 µM. AID 504490. 0.31% of 340,000 active. FITC-arrestin peptide / GST-AP2 beads, flow cytometry; AP2 beta2 appendage carries R879A mutation;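 active means inhibition above a set limit, near 3 SD of compounds lacking own fluorescence, cut at about 54% in these data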;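 further: plate controls were DMSO wells for no effect and 5 µM unlabelled arrestin peptide for full effect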
#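 Test system: GST-tagged AP2 beta2-adaptin appendage (R879A) on 4 µm glutathione beads; also added: fluorescein-tagged arrestin peptide at 50 nM final; timing: 12 min plus 1 h, RT; signal: flow cytometry, FL1 (488/535 nm); read-out: percent drop in bead-associated FITC signal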
# Rin1 Abl inh: inhibitors of human Rin1-Abl protein interaction | TR-FRET Rin1/Abl binding, biochemical | P00519+Q13671 | 0.4% of 360,000 active | inhibition, % at 7.35 µM; in the data active means inhibition above about 5%, passing the limit was not always enough
# MBD2 DNA inh: blocks human MBD2 binding to methylated DNA; inhibition, % at 4.4 µM; Q9UBB5; TR-FRET, MBD2 binding to methylated oligonucleotide; 0.31% of 370,000 active; AID 686964; in the data active means inhibition above about 13%
# Beta2AR agonist: human beta-2 adrenergic receptor agonism by FAP. 0.43% of 340,000 active. Am2.2-beta2AR cells, FAP receptor internalization, flow cytometry. response, % (no concentration beside the values);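 active means response above a set limit, near 3 SD of response in nonfluorescent compounds, cut at about 42% in these data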
# UHRF1 binding: human UHRF1 methylated DNA binding inhibitors; Q96T88; UHRF1 binding to methylated oligo, TR-FRET; inhibition, % at 4.4 µM; 0.75% of 370,000 active; in the data active means inhibition above about 21%;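 further: UHRF1 SRA domain binding a hemimethylated CpG hairpin DNA probe; 0% = median of test compound wells and 100% = reference inhibitor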
# Target sequence (Q96T88 whole entry, looked up, the tested form may be a part): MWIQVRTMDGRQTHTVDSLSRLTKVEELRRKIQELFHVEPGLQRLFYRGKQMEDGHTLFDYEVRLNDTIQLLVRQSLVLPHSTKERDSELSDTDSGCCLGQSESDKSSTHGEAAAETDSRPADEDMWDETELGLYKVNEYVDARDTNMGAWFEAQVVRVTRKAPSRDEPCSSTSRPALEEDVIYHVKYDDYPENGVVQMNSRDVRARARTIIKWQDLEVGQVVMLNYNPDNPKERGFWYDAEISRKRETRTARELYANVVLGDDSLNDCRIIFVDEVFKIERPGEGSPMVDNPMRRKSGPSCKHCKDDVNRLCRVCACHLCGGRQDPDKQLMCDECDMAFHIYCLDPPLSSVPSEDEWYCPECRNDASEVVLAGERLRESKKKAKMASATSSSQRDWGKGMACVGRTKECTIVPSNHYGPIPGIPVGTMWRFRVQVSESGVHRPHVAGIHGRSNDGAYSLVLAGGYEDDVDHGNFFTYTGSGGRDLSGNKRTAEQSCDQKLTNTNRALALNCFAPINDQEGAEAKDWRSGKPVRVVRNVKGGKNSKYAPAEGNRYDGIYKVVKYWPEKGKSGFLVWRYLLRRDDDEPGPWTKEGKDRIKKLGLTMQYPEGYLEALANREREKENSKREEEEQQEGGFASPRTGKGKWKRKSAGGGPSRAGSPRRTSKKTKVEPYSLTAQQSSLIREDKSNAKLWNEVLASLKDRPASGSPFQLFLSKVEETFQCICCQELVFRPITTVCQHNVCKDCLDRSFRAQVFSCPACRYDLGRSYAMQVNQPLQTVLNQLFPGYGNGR
# ABHD5-PLIN5 conf: confirmation of human ABHD5-PLIN5 interaction inhibitors. shares compounds with ABHD5-PLIN5 inh. biochemical ABHD5-PLIN5 interaction, luminescence. inhibition, % at 4 µM. 67% of 2,200 active. AID 651612; in the data active means inhibition above about 23%;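 further: 0% = DMSO vehicle wells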
# HNF4 counter: counter-screen for ABHD5-PLIN5 inhibitors: HNF4 split-luciferase; shares compounds with ABHD5-PLIN5 inh; HNF4 dimerization, luminescence, biochemical; inhibition, % at 4 µM; 77% of 2,200 active;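 active means mean inhibition across replicate wells exceeding the computed hit threshold, cut at about 13% in these data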;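 further: light from luciferase halves that rejoin when HNF4 fusion proteins dimerize; 0% = DMSO only wells and the 100% control is not given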
# Numbers without * were called inactive; x = no result shown.
SMILES,ABHD5-PLIN5 inh,Arrestin-AP2 inh,Rin1 Abl inh,MBD2 DNA inh,Beta2AR agonist,UHRF1 binding,ABHD5-PLIN5 conf,HNF4 counter
COc1cc(/C=C(\C#N)C(=O)NC2CCCCC2C)ccc1OS(=O)(=O)c1ccc(C)cc1 (stereo not drawn),38*,-6,2,5,12,0,67*,49*
COC(=O)c1ccc2nc(-c3ccccc3)c(Cc3ccccc3C(F)(F)F)n2c1,-8,x,x,-1,x,2,x,x
NCCCCCc1cn(CC(=O)NCCCCCCCCCCC(=O)N2CCNCC2)nn1,93*,8,4,6,1,3,4,2
COc1ccc(C(=O)/C=C2/C(=O)Nc3ccccc32)cc1,36*,5,0,4,45*,-2,72*,85*
Cc1cccc(C)c1NC(=O)C(c1ccccc1F)n1c(=O)c(-c2ccco2)nc2ccccc21 (stereo not drawn),86*,x,x,0,x,-5,76*,28*
O=C(CC(Nc1ccccc1Cl)C(=O)O)c1ccccc1 (stereo not drawn),83*,-11,1,3,13,3,29*,97*
O=C(Cc1cccs1)N/N=C\c1ccccc1,x,x,x,-6,x,-4,x,x
O=c1c2ccccc2sn1-c1ccc(S(=O)(=O)N2CCCCC2)cc1,-13,8,1,-4,10,1,x,x
O=C(/C=C/c1c(F)cccc1Cl)c1ccc(O)cc1,39*,12,-1,-1,12,3,46*,48*
O=C1CN(S(=O)(=O)c2ccc(Br)cc2)c2ccccc2N1,-4,-5,-2,0,-6,-2,x,x
CC(C)(C)c1ccc(OCCCC(=O)NNC(=O)c2ccccc2O)cc1,-7,-7,-3,-2,-1,-3,x,x
COc1cccc(C(=O)N2CCC(Oc3cccnc3)CC2)c1,x,x,x,4,x,-1,x,x
C=CCNC(=O)/C(C#N)=C/c1c(C)nn(-c2ccc(Cl)cc2)c1Cl,34*,12,2,3,5,-5,41*,45*
O=C(c1ccncc1F)N1CCC(n2nnc3ncccc32)CC1,x,x,x,0,x,-1,x,x
Cc1ccc(C2C3=C(CC(C)(C)CC3=O)N=C3c4ccccc4C(=O)C32)cc1 (stereo not drawn),28*,4,-2,-13,-6,-8,58*,69*
Cc1ccc(C)c(S(=O)(=O)N2CCN(Cc3cc4c(cc3O)OCO4)CC2)c1,25*,10,3,5,-2,1,35*,65*
O=C(O)c1cccc(-n2sc3ccccc3c2=O)c1,109*,8,2,6,-1,17,97*,120*
O=C(N/N=C/c1ccc(N2CCCCC2)o1)c1ccccc1[N+](=O)[O-],26*,11,1,-6,5,-5,38*,66*
O=C(NCc1cccnc1)C(=O)N/N=C/c1ccc([N+](=O)[O-])cc1,-2,36,2,0,-1,3,x,x
CCOC(=O)c1cc2c(=O)n3ccccc3nc2n(C(C)C)c1=NC(=O)c1ccco1,41*,13,-4,-5,1,-3,14,24*
O=C(NNc1c2ccccc2nc2ccccc12)c1ccc(O)cc1O,20,0,-6,1,19,1,x,x
CCC(C)NC(=O)CN1C(=O)C2CCCCN2C(=O)c2ccccc21 (stereo not drawn),x,x,x,3,x,-1,x,x
O=C(C[n+]1cccc(CNC(=O)c2ccc(OC(F)F)cc2)c1)Nc1cc(C(F)(F)F)ccc1Cl,19,4,0,-1,-6,1,x,x
